Our source for the IC50, inhibition and Activity values is ChEMBL document CHEMBL3600298, “Antiproliferative and apoptosis-inducing activities of novel naphthalimide-cyclam conjugates through dual topoisomerase (topo) I/II inhibition” (Bioorg Med Chem, 2015).

One experiment has as its system A549. Nature of the experiment: Cytotoxicity against human A549 cells incubated for 24 hrs by sulforhodamine B assay. The note with it: A549, 24 h. Format: functional, cell-based. For orientation: The SRB assay estimates cell density from bound dye.
The test system of another experiment is HCT-116. Description: Cytotoxicity against human HCT116 cells incubated for 24 hrs by sulforhodamine B assay. The note with it: HCT-116, 24 h. In kind it is functional, cell-based.
The test system of experiment [1] is HeLa. Description: Cytotoxicity against human HeLa cells incubated for 24 hrs by sulforhodamine B assay. In kind it is functional, cell-based.
Experiment [2] has as its target DNA topoisomerase 2-alpha (Homo sapiens) (UniProt P11388). Description: Inhibition of human topoisomerase 2 assessed as reduction in ATP-dependent kDNA decatenation at 100 uM incubated for 30 mins by ethidium bromide staining based electrophoresis method.
Experiment [3] relates to HeLa. Nature of the experiment: Induction of apoptosis in human HeLa cells assessed as early apoptotic cells level at 10 uM incubated for 24 hrs by annexin V-FITC and propidium iodide staining based flow cytometry (reference value: 0.72%). In kind it is functional. The method, boiled down: (§1)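 HeLa cells seeded at 1 × 10^6 per well and exposed to compound at 10 μM for 24 h. Cells then treated with cold PBS and resuspended in binding buffer. Annexin V-FITC added, followed by 15 min at 4 °C in the dark. Apoptotic cells quantified by annexin V/PI double staining.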
A general note: In flow cytometry, cells or beads pass a laser one at a time.

For experiment [4], the system named is HeLa. Nature of the experiment: Induction of apoptosis in human HeLa cells assessed as late apoptotic cells level at 10 uM incubated for 24 hrs by annexin V-FITC and propidium iodide staining based flow cytometry (reference value: 1.81%). Format: functional. The method, boiled down: as §1
Experiment [5] deals with HeLa. Nature of the experiment: Induction of apoptosis in human HeLa cells at 10 uM incubated for 24 hrs by annexin V-FITC and propidium iodide staining based flow cytometry. Format: functional. The method, boiled down:
as §1

The species named for experiment [6] is Bos taurus. Description: Inhibition of calf thymus topoisomerase 1 assessed as reduction in relaxation of supercoiled pBR322 DNA at 100 uM incubated for 30 mins by ethidium bromide staining based electrophoresis method. The method, boiled down:
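Calf thymus topo I (0.1 unit) incubated with 0.5 μg supercoiled pBR322 DNA and compound for 30 min at 37 °C in topo I buffer with 0.01% BSA, 20 μL total. Reaction stopped with SDS/loading dye. Samples run on 0.8% agarose in TAE, 35 min at 120 V, then stained with ethidium bromide and imaged under UV.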

The species entered for experiment [7] is Bos taurus. Description: Inhibition of calf thymus topoisomerase 1 assessed as reduction in relaxation of supercoiled pBR322 DNA at 200 uM incubated for 30 mins by ethidium bromide staining based electrophoresis method. The method, boiled down:
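Calf thymus topo I, 0.1 units, with 0.5 µg supercoiled pBR322 DNA and compound in topo I buffer with 0.01% BSA, 20 µL total. Incubated 30 min at 37 °C. Reaction stopped with 10% SDS plus loading dye. Run on 0.8% agarose gel in TAE, 35 min at 120 V. Gel stained with ethidium bromide and imaged under UV.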

For the next experiment, the system named is Calf thymus DNA. Nature of the experiment: Binding affinity to calf thymus DNA assessed as induction of conformational changes at 20 uM by CD spectroscopy. In kind it is nucleic-acid assay. The note with it: Bos taurus. The method, boiled down:
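ct-DNA in 20 mM Tris–HCl pH 7.4, concentration set from molar absorption coefficient 6600 M−1 cm−1, A260/A280 above 1.8; 100 μM DNA with 20 μM compound for 2 h at 25 °C; CD spectra recorded 200–400 nm in 1 cm quartz cell.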

Broadly, the IC50 is the concentration at which inhibition is half-maximal. A high value points to weaker potency.

Activity calls are given as the source filed them. The rule behind the calls is not given here.

Sequence of DNA topoisomerase 2-alpha (Homo sapiens) (P11388 whole entry): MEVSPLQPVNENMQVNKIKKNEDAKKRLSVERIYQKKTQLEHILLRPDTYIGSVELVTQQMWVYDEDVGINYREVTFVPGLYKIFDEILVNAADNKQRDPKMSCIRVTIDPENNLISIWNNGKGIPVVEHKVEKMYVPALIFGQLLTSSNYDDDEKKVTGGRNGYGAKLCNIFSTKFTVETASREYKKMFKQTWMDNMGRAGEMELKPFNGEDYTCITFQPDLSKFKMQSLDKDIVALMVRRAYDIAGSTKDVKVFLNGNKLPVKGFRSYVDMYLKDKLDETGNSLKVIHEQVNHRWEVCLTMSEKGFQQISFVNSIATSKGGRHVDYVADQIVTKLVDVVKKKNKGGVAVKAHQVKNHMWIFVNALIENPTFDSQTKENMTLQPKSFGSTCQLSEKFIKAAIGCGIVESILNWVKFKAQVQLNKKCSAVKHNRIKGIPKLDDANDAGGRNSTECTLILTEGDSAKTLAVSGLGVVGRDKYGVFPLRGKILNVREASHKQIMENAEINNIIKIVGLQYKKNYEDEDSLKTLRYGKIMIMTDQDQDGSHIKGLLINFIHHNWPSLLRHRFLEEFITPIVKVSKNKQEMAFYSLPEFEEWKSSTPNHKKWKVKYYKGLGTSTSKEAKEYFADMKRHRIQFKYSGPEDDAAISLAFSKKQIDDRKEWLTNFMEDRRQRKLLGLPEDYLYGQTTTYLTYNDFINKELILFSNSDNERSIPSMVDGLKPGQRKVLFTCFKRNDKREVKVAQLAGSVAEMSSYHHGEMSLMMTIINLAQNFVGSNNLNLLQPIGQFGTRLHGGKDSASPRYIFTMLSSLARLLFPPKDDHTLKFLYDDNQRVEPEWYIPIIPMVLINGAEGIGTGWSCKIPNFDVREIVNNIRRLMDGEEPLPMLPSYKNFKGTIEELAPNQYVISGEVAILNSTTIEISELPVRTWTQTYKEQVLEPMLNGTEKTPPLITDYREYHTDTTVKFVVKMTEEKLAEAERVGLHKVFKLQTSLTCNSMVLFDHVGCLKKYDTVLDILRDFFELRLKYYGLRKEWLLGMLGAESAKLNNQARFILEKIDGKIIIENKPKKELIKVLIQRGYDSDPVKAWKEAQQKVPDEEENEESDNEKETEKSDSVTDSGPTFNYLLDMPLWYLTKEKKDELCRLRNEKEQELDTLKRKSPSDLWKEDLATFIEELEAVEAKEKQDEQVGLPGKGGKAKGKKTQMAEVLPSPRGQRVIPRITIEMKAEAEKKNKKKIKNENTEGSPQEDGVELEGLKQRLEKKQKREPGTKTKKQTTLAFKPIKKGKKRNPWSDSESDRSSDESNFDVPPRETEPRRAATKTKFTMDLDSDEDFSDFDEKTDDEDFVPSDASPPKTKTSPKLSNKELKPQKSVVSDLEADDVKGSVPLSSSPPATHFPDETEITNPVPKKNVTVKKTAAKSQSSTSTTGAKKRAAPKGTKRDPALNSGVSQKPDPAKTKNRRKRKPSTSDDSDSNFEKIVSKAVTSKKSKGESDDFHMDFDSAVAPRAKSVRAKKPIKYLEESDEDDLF

Turning to `CCCCNc1ccc2c3c(cccc13)C(=O)N(CCCN1CCCNCCNCCCNCC1)C2=O`, the IC50 with A549, in the experiment on HCT-116 and in the experiment with HeLa [1] was > 50 µM in each case.
Regarding `CCCCN1C(=O)c2cccc3c(NCCN4CCCNCCNCCCNCC4)ccc(c23)C1=O`, the IC50 is 38.9 µM in the experiment with A549, 29.2 µM with HCT-116 and 19.2 µM in the experiment with HeLa [1].
As for `COc1cccc2c1C(=O)c1c(O)c3c(c(O)c1C2=O)C[C@@](O)(C(=O)CO)C[C@@H]3O[C@H]1C[C@H](N)[C@H](O)[C@H](C)O1`, in [2], the inhibition result was “Active”.
Take `CCCCCCCCN1C(=O)c2cccc3c(NCCN4CCCNCCNCCCNCC4)ccc(c23)C1=O`: the inhibition result (in [2]; in the experiment listed under Bos taurus [6]) was “Active” each time. The Activity was 39.47% in the experiment with HeLa [3], 60.48% in the experiment with HeLa [4] and >90% with HeLa [5]. Moreover, the half-inhibitory concentration (IC50) in the experiment with A549 came to 15.8 µM; with HCT-116 it was 16.7 µM; with HeLa [1] it was 10.1 µM.
Regarding `CNc1ccc2c3c(cccc13)C(=O)N(CCCN1CCCNCCNCCCNCC1)C2=O`, the IC50 with A549, with HCT-116 and in the experiment on HeLa [1] was > 50 µM each time.
Take `CN1C(=O)c2cccc3c(NCCN4CCCNCCNCCCNCC4)ccc(c23)C1=O`: the figures for the IC50 with A549, in the experiment on HCT-116 and with HeLa [1] were 34.3 µM, 34.1 µM and 13.8 µM, respectively.
Consider `CCCCCCCCCCCCN1C(=O)c2cccc3c(NCCN4CCCNCCNCCCNCC4)ccc(c23)C1=O`, for which the inhibition result (in experiment [2]; in the experiment filed under Bos taurus [6]) was “Active” in each case. In addition, the Activity with HeLa [3] is listed as 86.4%; in the experiment on HeLa [4], 13.54%; in the experiment on HeLa [5], >90%. Further, the IC50 is 18.4 µM in the experiment on A549, 18.2 µM in the experiment with HCT-116 and 11.8 µM in the experiment with HeLa [1].
Regarding `C1CNCCNCCCNCCNC1`, the IC50 with A549, in the experiment with HCT-116 and in the experiment on HeLa [1] was > 50 µM in each case.
Consider `CC[C@@]1(O)C(=O)OCc2c1cc1n(c2=O)Cc2cc3ccccc3nc2-1`, for which the inhibition entry in the experiment listed under Bos taurus [7] is “Active”.
Turning to `CN(C)CCN1C(=O)c2cccc3cc(N)cc(c23)C1=O` [AMONAFIDE], the inhibition result (in experiment [2]; in the experiment listed under Bos taurus [6]) was “Active” each time. For the same compound, the IC50 in the experiment on HeLa [1] came to 9.52 µM.
For `CCCCCCCCNc1ccc2c3c(cccc13)C(=O)N(CCCN1CCCNCCNCCCNCC1)C2=O`, the inhibition result (in experiment [2]; in the experiment listed under Bos taurus [6]) was “Active” each time. For the same compound, the values for the Activity in the experiment on HeLa [3], with HeLa [4] and with HeLa [5] were 1.49%, 98.46% and >90%, respectively. The IC50 in the experiment on A549 was found to be 11.6 µM; in the experiment with HCT-116, 8.07 µM; in the experiment with HeLa [1], 8.4 µM. Also, in the experiment on Calf thymus DNA, the outcome was Active.
For the compound `CCCCCCCCCCCCNc1ccc2c3c(cccc13)C(=O)N(CCCN1CCCNCCNCCCNCC1)C2=O`, the inhibition result (in [2]; in the experiment listed under Bos taurus [6]) was “Active” in each case. Also, the Activity in the experiment on HeLa [3] was 59.52%; in the experiment on HeLa [4], 32.47%; in the experiment on HeLa [5], >90%. Also, the IC50 in the experiment on A549 worked out at 15.8 µM; in the experiment with HCT-116, 13 µM; in the experiment on HeLa [1], 9.36 µM.
